The values that follow come from ChEMBL document CHEMBL1129735, “High-affinity alpha-aminobutyric acid A/benzodiazepine ligands: synthesis and structure-activity relationship studies of a new series of tetracyclic imidazoquinoxalines” (J Med Chem, 1996).

SMILES strings stand for the structures.

The target of assay [1] is GABA-A receptor; anion channel. Briefly: Displacement of [3H]flunitrazepam from GABA-A benzodiazepine receptor of rat cortical membranes. The class given is cell membranes, Membrane. A general note: In a radioligand displacement assay an active substance lowers the binding of a labelled ligand.
In assay [2] the target is GABA-A receptor; alpha-1/beta-2/gamma-2 (Homo sapiens) (UniProt P14867+P47870+P18507). Nature of the assay: In vitro efficacy for GABA-A alpha-1-beta-2-gamma-2 subtype expressed in A293 cells in Cl- current assay. The settings on record: Rattus norvegicus; HEK293. The class given is functional, cell-based. The method, boiled down: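 Stable A293 (human kidney) cells were transfected with α1, β2 and γ2 cDNAs and selected 2 weeks in 1 mg/mL G418; Northern-positive cells were used. Whole-cell patch clamp used a pipette solution of CsCl/EGTA/MgCl2/ATP/Hepes at pH 7.3 and an external normal saline at pH 7.2. GABA with or without drug was applied by U-tube for 10 s. Holding potential was -60 mV, room temperature.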

Assay [3] has as its target GABA A receptor alpha-6/beta-2/gamma-2 (Rattus norvegicus) (UniProt P18508+P30191+P63138). Nature of the assay: Displacement of [3H]-Ro- 15-4513 from alpha-6 beta2 gamma2 subunits of Rat GABA-A receptor expressed in Sf-9 insect cell membrane. The method, boiled down: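 Sf-9 cells co-infected with baculoviruses for α6, β2 and γ2 subunits at an MOI of 3 pfu and harvested at 60 h. Membranes were made by homogenising in normal saline, then spun at 1000g and 40000g. Binding used 6 nM [3H]Ro 15-4513 with varying test ligand concentrations in normal saline, 60 min at 4 °C. Bound label was separated on glass-fibre filters and counted by scintillation.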

For assay [4], the target named is GABA A receptor alpha-6/beta-2/gamma-2 (Rattus norvegicus, UniProt P18508+P30191+P63138). Nature of the assay: Displacement of [3H]-Ro- 15-4513 from alpha-6 beta2 gamma2 subunits of Rat GABA-A receptor expressed in Sf-9 insect cell membranes.
GABA A receptor alpha-6/beta-2/gamma-2, sequence (P18508 whole entry): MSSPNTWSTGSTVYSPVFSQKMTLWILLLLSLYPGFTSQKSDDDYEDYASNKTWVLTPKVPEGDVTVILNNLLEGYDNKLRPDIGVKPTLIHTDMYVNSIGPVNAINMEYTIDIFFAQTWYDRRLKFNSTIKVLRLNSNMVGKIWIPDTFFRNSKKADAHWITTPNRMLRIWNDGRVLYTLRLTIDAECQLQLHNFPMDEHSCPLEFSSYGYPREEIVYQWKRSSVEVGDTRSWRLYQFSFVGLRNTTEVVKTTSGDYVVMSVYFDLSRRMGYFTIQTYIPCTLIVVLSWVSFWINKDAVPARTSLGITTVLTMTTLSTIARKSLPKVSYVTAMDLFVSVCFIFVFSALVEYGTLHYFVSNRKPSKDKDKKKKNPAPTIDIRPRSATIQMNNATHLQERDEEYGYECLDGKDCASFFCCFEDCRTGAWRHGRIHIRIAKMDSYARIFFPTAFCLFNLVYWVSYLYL
GABA A receptor alpha-6/beta-2/gamma-2, sequence (P30191 whole entry): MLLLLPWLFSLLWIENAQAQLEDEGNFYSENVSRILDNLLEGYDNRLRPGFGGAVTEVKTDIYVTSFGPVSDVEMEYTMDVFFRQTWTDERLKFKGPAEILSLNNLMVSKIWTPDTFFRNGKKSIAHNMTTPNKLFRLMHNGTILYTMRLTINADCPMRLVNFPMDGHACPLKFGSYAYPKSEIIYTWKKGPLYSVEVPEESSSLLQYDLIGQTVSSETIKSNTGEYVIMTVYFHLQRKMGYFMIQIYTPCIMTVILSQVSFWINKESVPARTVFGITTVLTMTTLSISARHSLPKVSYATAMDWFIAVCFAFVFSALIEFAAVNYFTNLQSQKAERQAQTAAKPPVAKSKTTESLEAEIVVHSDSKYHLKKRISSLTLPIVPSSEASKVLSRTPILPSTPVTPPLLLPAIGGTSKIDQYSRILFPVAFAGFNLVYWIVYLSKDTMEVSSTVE
GABA A receptor alpha-6/beta-2/gamma-2, sequence (P63138 whole entry): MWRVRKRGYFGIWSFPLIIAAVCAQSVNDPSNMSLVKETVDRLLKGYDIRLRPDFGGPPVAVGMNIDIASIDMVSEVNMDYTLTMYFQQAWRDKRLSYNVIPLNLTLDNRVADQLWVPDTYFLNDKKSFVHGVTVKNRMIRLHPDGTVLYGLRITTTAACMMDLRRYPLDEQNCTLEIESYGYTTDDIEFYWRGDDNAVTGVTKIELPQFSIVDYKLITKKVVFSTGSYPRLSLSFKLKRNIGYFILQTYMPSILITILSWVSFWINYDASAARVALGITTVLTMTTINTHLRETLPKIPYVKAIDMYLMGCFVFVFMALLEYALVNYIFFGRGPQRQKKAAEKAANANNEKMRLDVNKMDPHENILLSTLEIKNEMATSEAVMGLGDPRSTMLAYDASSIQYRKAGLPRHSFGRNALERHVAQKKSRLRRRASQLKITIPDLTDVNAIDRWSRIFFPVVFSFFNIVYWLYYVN
The target in assay [5] is GABA-A receptor; anion channel (Rattus norvegicus) (UniProt O09028+P15431+P18506+P18508+P19969+P20236+P23574+P23576+P28471+P28473+P30191+P62813+P63079+P63138+Q91ZM7+Q9ES14). Nature of the assay: Binding to GABA-A receptor complex relative to TBPS binding to picrotoxin convulsant site. The class given is functional. Summed up: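 Rat brain membranes ([…]) with 2 nM [35S]TBPS in 1 M NaCl, 10 mM Tris/HCl pH 7.4, 120 min at 24 °C; drugs added from methanol (≤0.2%, constant). Filtration read-out, nonspecific binding with 2 mM unlabeled TBPS.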

As a reminder, the Ki is the dissociation constant of the complex between target and ligand, obtained from inhibition or displacement. A lower Ki goes with higher affinity. As usually defined, the inhibition is the change of the read-out against control, counted positive when it falls. Low readings indicate a weak effect, high ones a strong effect. On to `CC(C)N1Cc2cccc3c2N(Cc2c(-c4noc(C5CC5)n4)ncn2-3)C1=O`, for which the inhibitory constant (Ki) was 1.2 nM in assay [1] and more than 589 nM in assay [4]. The molecule further had an Activity in assay [2] of 0.65. For the same molecule, the inhibition in assay [3] came to 20.9%. Besides, the Ratio in assay [5] was 0.41.
Consider `O=C1CCC2c3c(-c4noc(C5CC5)n4)ncn3-c3ccccc3N12` (stereo unspecified), for which the Activity in assay [2] worked out at 0.29. This molecule returned a Ki in assay [4] of 13.2 nM. The Ratio in assay [5] was 1.15.
On to `O=C1OCc2cccc3c2N1Cc1c(-c2noc(C4CC4)n2)ncn1-3`, for which the Ki is 21 nM in assay [1] and more than 589 nM in assay [4]. In assay [2], this molecule yielded an Activity of 0.35. In addition, the inhibition in assay [3] was 14.3%. Also, the Ratio in assay [5] amounted to 0.52.
Regarding `CC1(C)CC(=O)N2Cc3c(-c4noc(C5CC5)n4)ncn3-c3cccc1c32`, the Ki in assay [1] was 9.9 nM; in assay [4], more than 589 nM. Moreover, in assay [2], the Activity is 1.1. This molecule also gave an inhibition in assay [3] of 35%. Moreover, the Ratio in assay [5] turned out to be 0.75.
On to `CN1Cc2cccc3c2N(Cc2c(-c4noc(C5CC5)n4)ncn2-3)C1=O`, for which the Ki in assay [1] is 3.7 nM; in assay [4] it was more than 589 nM. In assay [2], this molecule gave an Activity of 0.5. This molecule yielded an inhibition in assay [3] of 16.3%. In addition, in assay [5], the Ratio turned out to be 0.08.
In turn, `CC(C)n1c(=O)c2c(-c3noc(C4CC4)n3)ncn2c2ccccc21` [PANADIPLON] came in with an Activity in assay [2] of 0.04. Affinity in assay [4] was put at a Ki of 603 nM.
Consider `O=C1CCc2cccc3c2N1Cc1c(-c2noc(C4CC4)n2)ncn1-3`, for which the Ki is 2.6 nM in assay [1] and more than 589 nM in assay [4]. Also, in assay [2], the Activity came out at 0.07. The molecule also gave an inhibition in assay [3] of 0%. The Ratio in assay [5] is 0.09.
For `CC(C)(C)OC(=O)N1CC(=O)N2Cc3c(-c4noc(C5CC5)n4)ncn3-c3cccc1c32`, in that order: 579 nM, more than 589 nM, 0.6, 13.5% and 0.63.
For `COn1c(=O)n2c3c(cccc31)-n1cnc(-c3noc(C4CC4)n3)c1C2`, in that order: 7.3 nM, more than 589 nM, 0.73, 36.4% and 0.68.
For `O=C1CC(c2ccccc2)c2cccc3c2N1Cc1c(-c2noc(C4CC4)n2)ncn1-3` (stereo unspecified), in that order: 25 nM, more than 589 nM, 0.88, 13.6% and 0.88.
As for `CN1C(=O)CN=C(c2ccccc2)c2cc(Cl)ccc21` [DIAZEPAM], the Activity in assay [2] is 1.
Molecule `O=C1COc2cccc3c2N1Cc1c(-c2noc(C4CC4)n2)ncn1-3` came in with a Ki in assay [1] of 2 nM. Besides, the Ratio in assay [5] came to 0.35.
Take `O=C1CNc2cccc3c2N1Cc1c(-c2noc(C4CC4)n2)ncn1-3`: the Ki in assay [1] was 19 nM; in assay [4], more than 589 nM. For the same molecule, in assay [2], the Activity was 0.39. The inhibition in assay [3] amounted to 14.7%. Besides, the Ratio in assay [5] came to 0.58.
In assay [2], `CN(C)C(=O)N1Cc2c(-c3noc(C4CC4)n3)ncn2-c2ccccc21` [PNU-91571] gave an Activity of 0.68. This molecule showed an inhibition constant Ki in assay [4] of 13.2 nM. The Ratio in assay [5] came out at 0.69.
